From ChEMBL document CHEMBL1629532, “Design, synthesis, and structure-activity relationships of 3-ethynyl-1H-indazoles as inhibitors of the phosphatidylinositol 3-kinase signaling pathway” (J Med Chem, 2010) come the findings set out here.

Each structure is given as a SMILES string. Activity calls are given as the source filed them. No cut-off for these calls is given here.

One test has as its system MDA-MB-231. The experiment in a line: Growth inhibition of human MDA-MB-231 cells after 72 hrs by ATPlite assay. Type of test: functional. To be noted: MDA-MB-231, 72 h. In short, it runs like this:
(§1)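 Cells seeded at about 3000 per well, grown 24 h, then given fresh medium and test compound in triplicate at 0.5 to 100µM in DMSO (0.5% final). Exposure 72 h at 37 °C, 5% CO₂. Viability measured by ATPlite luminescence and normalized to DMSO-treated controls. GI50 obtained by curve fitting. HeLa cultured in DMEM/10% FBS; MCF7, MDA-MB-231 and PC3 cultured in RPMI+GlutaMAX/10% FBS.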
On the technique in general: ATP-based viability assays read luminescence as a measure of living cells.

Test [1] concerns the target Dual specificity protein kinase CLK2 (Homo sapiens) (UniProt P49760). The experiment in a line: Inhibition of CLK2 at 10 uM.
The target of test [2] is Leucine-rich repeat serine/threonine-protein kinase 2 (Homo sapiens) (UniProt Q5S007). The experiment in a line: Inhibition of LRKK2 at 10 uM.
In test [3] the target is T1, 3-phosphoinositide-dependent protein kinase 1 (Homo sapiens, UniProt O15530).
T1 sequence (O15530 whole entry): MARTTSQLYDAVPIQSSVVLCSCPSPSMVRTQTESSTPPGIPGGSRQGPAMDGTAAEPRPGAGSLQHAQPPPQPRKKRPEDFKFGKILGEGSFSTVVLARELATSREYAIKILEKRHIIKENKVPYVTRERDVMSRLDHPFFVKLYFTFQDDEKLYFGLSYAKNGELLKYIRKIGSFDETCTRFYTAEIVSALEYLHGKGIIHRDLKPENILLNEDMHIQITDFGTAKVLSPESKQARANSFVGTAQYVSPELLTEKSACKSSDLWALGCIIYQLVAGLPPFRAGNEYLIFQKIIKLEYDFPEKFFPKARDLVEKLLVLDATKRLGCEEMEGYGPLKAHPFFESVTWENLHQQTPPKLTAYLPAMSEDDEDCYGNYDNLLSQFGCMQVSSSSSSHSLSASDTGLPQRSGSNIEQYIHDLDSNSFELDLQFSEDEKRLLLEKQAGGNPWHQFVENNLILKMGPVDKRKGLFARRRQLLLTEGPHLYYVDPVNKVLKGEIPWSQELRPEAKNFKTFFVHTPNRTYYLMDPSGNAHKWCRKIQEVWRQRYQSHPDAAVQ
The experiment in a line: Inhibition of PDK1 by Z'-LYTE kinase activity assay.

Test [4] deals with RAC-alpha serine/threonine-protein kinase (Homo sapiens) (UniProt P31749). The experiment in a line: Inhibition of AKT1 by biochemical assay.
The test system of test [5] is Platelet-derived growth factor receptor alpha (Homo sapiens), P16234 [V561D]. The experiment in a line: Inhibition of PDGFRA V561D mutant at 10 uM.
The next test deals with MCF7. The experiment in a line: Growth inhibition of human MCF7 cells after 72 hrs by ATPlite assay. The format is functional. The settings on record: MCF7, 72 h. In short, it runs like this: as §1
The test system of test [6] is Platelet-derived growth factor receptor alpha (Homo sapiens), P16234 [T674I]. The experiment in a line: Inhibition of PDGFRA T674I mutant at 10 uM.
For test [7], the target named is Maternal embryonic leucine zipper kinase (Homo sapiens) (UniProt Q14680). The experiment in a line: Inhibition of MELK at 10 uM.
Test [8] addresses Vascular endothelial growth factor receptor 2 (Homo sapiens) (UniProt P35968). The experiment in a line: Inhibition of KDR at 10 uM.
Test [9] addresses Serine/threonine-protein kinase Sgk1 (Homo sapiens) (UniProt O00141). The experiment in a line: Inhibition of SGK1 at 10 uM.
In test [10] the target is Receptor-type tyrosine-protein kinase FLT3 (Homo sapiens) (UniProt P36888). The experiment in a line: Inhibition of FLT3 at 10 uM.
Test [11] has as its target Interleukin-1 receptor-associated kinase 1 (Homo sapiens) (UniProt P51617). The experiment in a line: Inhibition of IRAK1 at 10 uM.
Test [12] concerns the target Tyrosine-protein kinase SYK (Homo sapiens) (UniProt P43405). The experiment in a line: Inhibition of SYK at 10 uM.
Test [13] deals with NT-3 growth factor receptor (Homo sapiens) (UniProt Q16288). The experiment in a line: Inhibition of NTRK3 at 10 uM.
Test [14] addresses Mitogen-activated protein kinase 8 (Homo sapiens) (UniProt P45983). The experiment in a line: Inhibition of JNK1 at 10 uM.
In test [15] the target is Inhibitor of nuclear factor kappa-B kinase subunit alpha (Homo sapiens) (UniProt O15111). The experiment in a line: Inhibition of IKKalpha at 10 uM.
Test [16] is described as follows: Inhibition of DNA-PK at 10 uM.
In test [17] the target is MAP/microtubule affinity-regulating kinase 4 (Homo sapiens) (UniProt Q96L34). The experiment in a line: Inhibition of MARK4 at 10 uM.

Chain of NT-3 growth factor receptor (Homo sapiens) (Q16288 32-839 limits assumed): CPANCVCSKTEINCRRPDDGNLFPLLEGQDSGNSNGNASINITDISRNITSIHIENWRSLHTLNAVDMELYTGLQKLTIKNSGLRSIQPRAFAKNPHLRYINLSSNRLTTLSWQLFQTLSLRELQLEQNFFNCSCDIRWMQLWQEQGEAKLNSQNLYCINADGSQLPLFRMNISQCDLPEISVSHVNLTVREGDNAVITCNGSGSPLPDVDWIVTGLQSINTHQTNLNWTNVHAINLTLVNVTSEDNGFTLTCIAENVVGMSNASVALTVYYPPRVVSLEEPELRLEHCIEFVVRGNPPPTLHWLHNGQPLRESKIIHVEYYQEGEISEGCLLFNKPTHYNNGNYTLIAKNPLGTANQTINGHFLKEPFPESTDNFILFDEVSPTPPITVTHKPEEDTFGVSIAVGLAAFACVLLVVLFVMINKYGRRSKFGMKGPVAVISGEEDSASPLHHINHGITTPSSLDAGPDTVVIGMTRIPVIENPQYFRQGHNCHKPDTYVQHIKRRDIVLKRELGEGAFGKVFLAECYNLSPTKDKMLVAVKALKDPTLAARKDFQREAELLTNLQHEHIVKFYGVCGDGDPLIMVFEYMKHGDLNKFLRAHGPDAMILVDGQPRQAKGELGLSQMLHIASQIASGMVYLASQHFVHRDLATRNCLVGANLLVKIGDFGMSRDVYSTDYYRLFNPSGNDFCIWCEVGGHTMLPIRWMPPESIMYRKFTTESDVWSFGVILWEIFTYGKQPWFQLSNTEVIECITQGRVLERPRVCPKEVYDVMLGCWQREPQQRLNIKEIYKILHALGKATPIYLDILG
Chain of Mitogen-activated protein kinase 8 (Homo sapiens) (P45983 whole entry): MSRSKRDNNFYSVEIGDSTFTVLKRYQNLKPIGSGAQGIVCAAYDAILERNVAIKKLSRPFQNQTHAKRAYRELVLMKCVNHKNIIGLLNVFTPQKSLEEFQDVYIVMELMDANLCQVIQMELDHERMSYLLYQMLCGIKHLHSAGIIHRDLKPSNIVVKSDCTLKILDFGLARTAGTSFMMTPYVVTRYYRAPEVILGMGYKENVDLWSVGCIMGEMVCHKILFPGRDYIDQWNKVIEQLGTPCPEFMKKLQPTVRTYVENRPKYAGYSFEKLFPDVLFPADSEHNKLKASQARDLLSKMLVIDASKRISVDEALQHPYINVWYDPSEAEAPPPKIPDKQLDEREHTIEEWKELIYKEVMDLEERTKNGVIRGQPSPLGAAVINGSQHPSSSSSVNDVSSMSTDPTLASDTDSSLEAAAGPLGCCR
Chain of Leucine-rich repeat serine/threonine-protein kinase 2 (Homo sapiens) (Q5S007 whole entry): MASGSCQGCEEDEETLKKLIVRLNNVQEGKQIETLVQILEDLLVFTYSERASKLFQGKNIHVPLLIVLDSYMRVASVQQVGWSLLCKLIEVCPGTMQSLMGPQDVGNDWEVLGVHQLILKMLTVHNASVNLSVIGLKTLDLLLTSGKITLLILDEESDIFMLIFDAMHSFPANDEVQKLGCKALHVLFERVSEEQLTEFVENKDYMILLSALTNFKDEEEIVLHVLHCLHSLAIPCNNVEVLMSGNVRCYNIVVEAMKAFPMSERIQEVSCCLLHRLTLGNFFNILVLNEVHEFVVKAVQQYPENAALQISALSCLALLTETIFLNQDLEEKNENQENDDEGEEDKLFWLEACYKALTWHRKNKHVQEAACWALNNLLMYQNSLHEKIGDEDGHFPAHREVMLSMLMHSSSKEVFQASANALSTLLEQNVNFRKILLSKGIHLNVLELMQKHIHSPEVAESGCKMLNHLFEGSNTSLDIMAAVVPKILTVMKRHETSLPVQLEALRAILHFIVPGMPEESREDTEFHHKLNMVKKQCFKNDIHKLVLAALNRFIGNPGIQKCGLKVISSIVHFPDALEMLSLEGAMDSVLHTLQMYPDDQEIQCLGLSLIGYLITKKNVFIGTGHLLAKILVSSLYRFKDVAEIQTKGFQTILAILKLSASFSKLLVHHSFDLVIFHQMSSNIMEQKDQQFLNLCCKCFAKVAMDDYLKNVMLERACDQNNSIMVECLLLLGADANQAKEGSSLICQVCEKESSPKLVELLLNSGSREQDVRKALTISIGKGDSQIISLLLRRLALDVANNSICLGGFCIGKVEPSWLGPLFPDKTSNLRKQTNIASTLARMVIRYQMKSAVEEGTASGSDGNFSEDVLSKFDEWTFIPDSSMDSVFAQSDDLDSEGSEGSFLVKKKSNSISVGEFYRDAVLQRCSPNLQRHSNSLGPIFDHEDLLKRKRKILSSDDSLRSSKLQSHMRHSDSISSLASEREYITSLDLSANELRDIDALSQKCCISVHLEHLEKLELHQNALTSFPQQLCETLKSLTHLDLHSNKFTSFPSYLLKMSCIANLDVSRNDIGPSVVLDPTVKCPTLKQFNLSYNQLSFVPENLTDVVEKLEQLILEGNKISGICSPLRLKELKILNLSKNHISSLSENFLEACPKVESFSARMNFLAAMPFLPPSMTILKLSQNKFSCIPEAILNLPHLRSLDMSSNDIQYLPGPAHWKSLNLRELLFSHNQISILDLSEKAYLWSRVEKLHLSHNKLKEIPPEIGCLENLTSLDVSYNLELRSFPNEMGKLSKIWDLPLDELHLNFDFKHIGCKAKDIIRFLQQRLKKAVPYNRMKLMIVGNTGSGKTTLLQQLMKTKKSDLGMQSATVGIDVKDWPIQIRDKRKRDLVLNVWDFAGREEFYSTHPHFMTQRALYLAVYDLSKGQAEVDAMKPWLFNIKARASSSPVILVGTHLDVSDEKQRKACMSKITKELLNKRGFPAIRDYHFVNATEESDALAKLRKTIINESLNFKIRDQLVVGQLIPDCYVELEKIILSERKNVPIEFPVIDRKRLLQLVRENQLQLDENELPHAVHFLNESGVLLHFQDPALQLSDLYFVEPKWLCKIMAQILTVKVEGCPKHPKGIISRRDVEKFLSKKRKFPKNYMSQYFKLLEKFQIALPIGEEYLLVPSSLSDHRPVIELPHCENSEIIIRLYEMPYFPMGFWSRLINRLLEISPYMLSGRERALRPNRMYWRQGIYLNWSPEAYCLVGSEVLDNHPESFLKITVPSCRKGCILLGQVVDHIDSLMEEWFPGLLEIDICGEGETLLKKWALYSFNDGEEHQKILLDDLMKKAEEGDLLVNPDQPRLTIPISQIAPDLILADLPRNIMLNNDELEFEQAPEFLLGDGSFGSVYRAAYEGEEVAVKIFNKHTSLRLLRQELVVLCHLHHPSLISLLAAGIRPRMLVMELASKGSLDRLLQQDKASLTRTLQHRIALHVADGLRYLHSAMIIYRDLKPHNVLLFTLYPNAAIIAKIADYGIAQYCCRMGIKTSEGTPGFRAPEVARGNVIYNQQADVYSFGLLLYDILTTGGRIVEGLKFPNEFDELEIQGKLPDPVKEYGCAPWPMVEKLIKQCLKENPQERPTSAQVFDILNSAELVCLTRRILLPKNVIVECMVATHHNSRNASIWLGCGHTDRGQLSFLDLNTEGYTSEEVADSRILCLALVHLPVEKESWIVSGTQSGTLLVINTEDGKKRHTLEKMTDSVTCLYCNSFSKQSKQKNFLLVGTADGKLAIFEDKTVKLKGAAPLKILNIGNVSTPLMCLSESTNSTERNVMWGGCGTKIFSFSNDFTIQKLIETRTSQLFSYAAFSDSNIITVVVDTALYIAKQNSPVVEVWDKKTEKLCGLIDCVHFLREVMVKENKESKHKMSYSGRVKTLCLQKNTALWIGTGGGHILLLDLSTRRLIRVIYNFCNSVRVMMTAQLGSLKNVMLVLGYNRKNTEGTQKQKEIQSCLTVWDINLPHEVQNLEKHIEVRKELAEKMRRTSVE
Chain of Dual specificity protein kinase CLK2 (Homo sapiens) (P49760 whole entry, looked up): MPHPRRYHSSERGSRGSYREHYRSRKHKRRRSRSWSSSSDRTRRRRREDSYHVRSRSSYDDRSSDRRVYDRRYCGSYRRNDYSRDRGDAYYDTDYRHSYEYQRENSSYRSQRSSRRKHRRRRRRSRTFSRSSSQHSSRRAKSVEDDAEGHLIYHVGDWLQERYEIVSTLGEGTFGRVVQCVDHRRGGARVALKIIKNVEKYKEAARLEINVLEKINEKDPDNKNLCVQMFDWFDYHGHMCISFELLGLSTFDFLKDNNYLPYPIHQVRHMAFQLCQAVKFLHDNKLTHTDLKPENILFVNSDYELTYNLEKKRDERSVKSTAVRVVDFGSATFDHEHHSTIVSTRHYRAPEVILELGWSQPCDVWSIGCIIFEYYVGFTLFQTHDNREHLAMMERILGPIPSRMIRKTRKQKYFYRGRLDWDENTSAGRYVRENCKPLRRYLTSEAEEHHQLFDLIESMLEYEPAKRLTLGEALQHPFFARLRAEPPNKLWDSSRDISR
Chain of RAC-alpha serine/threonine-protein kinase (Homo sapiens) (P31749 whole entry): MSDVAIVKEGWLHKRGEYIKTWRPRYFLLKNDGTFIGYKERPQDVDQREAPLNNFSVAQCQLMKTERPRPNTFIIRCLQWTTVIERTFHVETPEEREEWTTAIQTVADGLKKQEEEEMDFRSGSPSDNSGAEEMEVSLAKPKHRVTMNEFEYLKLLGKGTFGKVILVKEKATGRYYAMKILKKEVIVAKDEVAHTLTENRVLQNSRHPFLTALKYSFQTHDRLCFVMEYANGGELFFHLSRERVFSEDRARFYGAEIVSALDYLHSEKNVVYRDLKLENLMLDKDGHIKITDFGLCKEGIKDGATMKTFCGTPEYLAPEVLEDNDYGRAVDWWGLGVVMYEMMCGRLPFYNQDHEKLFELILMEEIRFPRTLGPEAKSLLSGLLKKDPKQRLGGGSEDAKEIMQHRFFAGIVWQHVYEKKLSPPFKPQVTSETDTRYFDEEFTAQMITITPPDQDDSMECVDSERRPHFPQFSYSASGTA

For `C(#Cc1n[nH]c2ccccc12)c1ccncc1`, the values for the GI50 with MDA-MB-231 and with MCF7 were 7.84 µM and 2.58 µM, respectively. In addition, the inhibition in test [1], in test [2], in [5], in test [6], in test [7] and in [8] was > 50% each time. Moreover, the inhibition in [9], in test [10], in test [11], in [12], in test [13] and in test [14] was > 50% each time. In addition, the inhibition in [15], in [16] and in test [17] was > 50% throughout. Besides, the IC50 (usually the midpoint of a concentration-inhibition curve) in [3] amounted to 3.87 µM. The inhibition (as a rule, the percentage by which the read-out fell short of the control) in [4] is “inactive”.
